Measurements: PMC12069899 (Acta Pharmaceutica Sinica. B, 2024)
No end group written: not given here.

What was measured:
TRPV4 channel [1] = assay: Analgesia in homozygous Trpv4−/− mice, CFA pain; format: in vivo, mouse; conditions: 5 mg/kg, 2 h or 3 h post-injection; n = 4–5
[2] = test system: mice (conditioned place preference); assay: Conditioned place preference; format: in vivo, mouse; conditions: s.c.; morphine 10 mg/kg; P10581 2 μg/kg, 100 μL; n = 5
Method in brief: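 Two-chamber boxes (20 × 20 × 20 cm), one with vertical black-white stripes and one with horizontal stripes. Conditioning training was repeated for 4 days. On Day 5, 24 h after the final dose, mice were placed in the central chamber with free access to both chambers for 15 min. Score = time on the drug-paired side postconditioning minus preconditioning. Dosing was blinded.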

[3] = test system: rats (analgesic tolerance, CCI); assay: Chronic analgesic tolerance in CCI neuropathic pain; format: in vivo, rat
[4] = test system: rats (mechanical hyperalgesia and neuropathic pain); conditions: ref [1], [27]; cited from earlier work
rats (thermal pain) = assay: Thermal laser test of hot pain; format: in vivo, rat; conditions: i.d. 1200 ng/kg, 5 μL; laser 52.5 ± 0.5 °C; n = 5
TRPC1 and TRPC6 = conditions: MS channels in DRG neurons; ref [27]; cited from earlier work
[5] = test system: stretch-activated cationic currents in mammalian astrocytes, cardiomyocytes, and the central nervous system; conditions: ref [23], [24], [25], [26]; cited from earlier work
rats (cold pain) = assay: Cold plantar test; format: in vivo, rat; conditions: i.d. 1200 ng/kg, 5 μL; n = 5
Piezo1/Piezo2 channel = conditions: ref [63], [64]; cited from earlier work
[6] = test system: rats (mechanical hyperalgesia induced by Carr.); assay: Randall–Selitto test, carrageenan inflammatory pain, peptide given i.d.; format: in vivo, Sprague–Dawley rat
Method in brief: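 SD rats (180–220 g) received Carr. (1%, 5 μL) i.d. into the right hindpaw after baseline PWT. Test compound was given i.d. in 5 μL at the inflamed site 1.5 h after Carr. PWT was measured 2 h after dosing. AUC (g·min) was calculated per rat, and ΔPWT = PWT(post-drug) − PWT(pre-drug). Saline was the control. Dosing was blinded; mean ± SEM.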

TRPV4 channel [7] = assay: Whole-cell patch clamp, GSK101-evoked TRPV4 currents in HEK293; format: cell-based; conditions: GSK101 0.3 μmol/L, extracellular; ∼25 °C
Method in brief: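 HEK293 cells were transiently transfected with TRPV4 by lipofection. Whole-cell voltage clamp was performed 24 h after transfection at ~25 °C; currents were filtered at 2 kHz and digitized at 10 kHz. Current was evoked by the TRPV4 activator GSK101, with GSK219 as the selective inhibitor. Test compound stock was freshly diluted in normal saline.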

For `CN1CC[C@]23c4c5ccc(O)c4O[C@H]2[C@@H](O)C=C[C@H]3[C@H]1C5` [morphine], the “anti-hyperalgesic effect of morphine in WT vs. Trpv4-deficient mice” value (TRPV4 channel [1]) was “equally effective in the anti-hyperalgesic effects among wild-type and Trpv4-deficient mice”, the CPP preference score [2] was “significantly increased CPP scores” and the “loss of anti-hyperalgesic effect on repeated injection” value ([3]; i.d. 5 mg/kg twice a day, CCI) was “completely lost its anti-hyperalgesic effect from Day 4”. For the same molecule, the “chronic tolerance after repeated injections” value ([3]; i.d. twice a day, 9 days, from Day 8 after CCI, morphine 5 mg/kg, P10581 8 μg/kg) was “time-dependent decrease in PWT”.

In the case of “GsMTx4 (GCLEFWWKCNPNDDKCCRPKLKCSKLFKLCNFSF; ends and bridges not checked; cysteine pairing not given here; UniProt Q7YT39 47-80, looked up)”, the “reduction of mechanical hyperalgesia and neuropathic pain” value [4] is given as “reduce mechanical hyperalgesia and neuropathic pain in rats”, the “effect on paw withdrawal latency (PWL), hot pain” value (rats (thermal pain)) is given as “did not change their PWL when compared to the saline group” and the “channel sensitivity to GsMTx4” value (TRPC1 and TRPC6) is given as “GsMTx4-sensitive”. For the same molecule, the “inhibition of stretch-activated cationic currents” value [5] was “inhibit stretch-activated cationic currents”, the “effect on PWL, cold pain” value (rats (cold pain)) was “neither P10581 nor GsMTx4 at 1200 ng/kg (i.d. 5 μL) affected PWL following cold stimulus” and the “channel sensitivity to GsMTx4” value (Piezo1/Piezo2 channel) was “sensitive to GsMTx4”. The “effect on PWT at low dose” value ([6]; i.d. 0.6 μg/kg, 5 μL, n = 6) was “only a mild impact on PWT”, the “IC50 for anti-hyperalgesic effect (ΔPWT)” value ([6]; i.d., 2 h after injection, Hill equation fit, n = 5 per group, mean ± SEM) was 689.3 ± 21.5 ng/kg and the “dose dependence of analgesic effect” value ([6]; i.d., Fig. 1G) was “dose-dependent”.

With `CC(C)C[C@H](NC(=O)c1cc2ccccc2s1)C(=O)N1CCN(C(=O)[C@H](CO)NS(=O)(=O)c2ccc(Cl)cc2Cl)CC1` [GSK101] the “activation of TRPV4 current” value (TRPV4 channel [7]) was “robust increase in the currents”.
